SR-BI DiI-HDL act – activators of SR-BI mediated DiI-HDL uptake, primary screen, ldlA[mSR-BI] CHO cells, DiI fluorescence; 3 h; 100 = double the neutral-control signal; activation, % at 12.5 µM; 0.096% of 320,000 active; AID 504775, 2011;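 active = mean replicate activation of at least 60% and every replicate at or above 60%; inconclusive = mean or all-replicate condition met, but not both; inactive = mean below 60% and not all replicates reaching 60%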
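Assay system: CHO ldlA[mSR-BI] cells, LDL receptor-null, SR-BI overexpressing; medium: Ham's F12 with 0.5% BSA, HEPES 25 mM, pH 7.4; also added: DiI-HDL 10 µg/mL; timing: 3 h uptake period with compound, 37 °C; signal: DiI fluorescence, bottom read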
HIV Env fusion – inhibitors of HIV-1 Env-driven cell-cell fusion, primary screen, HeLa-JRFL effector, CEM21 target cells, luciferase. 1.1% of 360,000 active. inhibition, % at 12.3 µM;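 active = mean replicate inhibition score of at least 50 and every replicate individually at or above 50; inconclusive = only one of the two criteria met; inactive = mean below 50 and not all replicates reaching 50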
PglD DTNB – C. jejuni PglD acetyltransferase inhibitors, primary screen, biochemical, DTNB colorimetric, single point; UDP-N-acetylbacillosamine N-acetyltransferase PglD (Campylobacter jejuni); purified PglD enzyme, DTNB colorimetric CoA detection; inhibition, % at 12.5 µM; 0.098% of 360,000 active; AID 602405, 2012; in the data active = inhibition above about 16%, passing the limit was not always enough; inconclusive = no clear call, values can overlap the other calls
SR-BI HDL uptake – inhibitors of SR-BI mediated HDL lipid uptake, primary screen, ldlA[mSR-BI] cells, fluorescence, single point. ldlA[mSR-BI] CHO cells, DiI-HDL uptake fluorescence, 3 h. inhibition, % at 12.5 µM. 0.96% of 320,000 active. AID 488896, 2010;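 active = mean replicate inhibition of at least 70% and a set share of replicates each scoring 70 or more; inconclusive = meets just one of the two criteria; inactive = fails both criteria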
Target sequence (Q61009 whole entry, looked up): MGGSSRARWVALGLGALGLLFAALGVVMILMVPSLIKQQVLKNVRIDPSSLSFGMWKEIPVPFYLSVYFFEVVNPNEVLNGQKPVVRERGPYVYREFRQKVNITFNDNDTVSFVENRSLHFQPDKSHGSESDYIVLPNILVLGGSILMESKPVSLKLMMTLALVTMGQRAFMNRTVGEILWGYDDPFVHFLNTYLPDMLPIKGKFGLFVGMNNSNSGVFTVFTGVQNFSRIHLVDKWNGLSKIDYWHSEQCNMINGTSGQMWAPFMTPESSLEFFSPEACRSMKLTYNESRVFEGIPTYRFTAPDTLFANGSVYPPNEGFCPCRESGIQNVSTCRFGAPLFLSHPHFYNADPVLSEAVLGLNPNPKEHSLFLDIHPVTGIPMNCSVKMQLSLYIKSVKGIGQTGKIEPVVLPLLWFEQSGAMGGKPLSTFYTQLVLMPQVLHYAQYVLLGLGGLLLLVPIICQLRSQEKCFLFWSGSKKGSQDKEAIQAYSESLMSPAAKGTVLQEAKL
Rtt109 Vps75 – inhibitors of C. albicans Rtt109/Vps75 HAT, primary screen, biochemical, ThioGlo CoA-SH fluorescence, plate reader | 0.16% of 330,000 active | purified Rtt109/Vps75, 4 h | inhibition, % at 34.9 µM;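 active = inhibition of at least 50% in every replicate; inconclusive = best replicate reaches 50% inhibition but some replicates fall short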
N-glyco inh – increase of ERlucT glycosylation luciferase signal, primary screen, N-linked glycosylation inhibitor project, D54 ERlucT cells, luminescence, set 2. 0.23% of 360,000 active. AID 588692, 2011. D54 ERlucT glycosylation luciferase reporter, 24 h; percent of 100 nM tunicamycin response. reporter increase, % at 12.5 µM;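 active = mean luciferase reporter signal, scaled so untreated is 0 and the glycosylation-blocking control 100, at or above a set limit in every replicate; inconclusive = mean reaches the limit but not every replicate does; inactive = mean below the limit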;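 note: luciferase carries N-glycosylation sites so blocking glycosylation raises the light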
Hits are given with their value; . = inactive; ? = inconclusive; / = no result given; [ ] = dose if it differs, or a comment. Sampled rows, rich in hits. Any-hit rate of the full collection: about 1.9%.

SMILES	SR-BI DiI-HDL act	HIV Env fusion	PglD DTNB	SR-BI HDL uptake	Rtt109 Vps75	N-glyco inh
COc1cc(/C=N/Nc2ccc(S(N)(=O)=O)cc2[N+](=O)[O-])cc(OC)c1O	/	.	/	/	.	.
O=C(C[C@@H]1C[C@H]2c3cc(NC(=O)C4CCC4)ccc3O[C@H]2[C@H](CO)O1)NCc1ccccn1	/	.	.	/	/	/
CCc1ccc(-c2cn3nc(C)c(C)nc3n2)cc1	.	75.8	.	.	.	.
Cc1ccccc1OCc1nc2ccccc2c(=O)n1/N=C/c1c[nH]c2ccccc12	.	/	.	.	.	.
O=S(=O)(c1ccc(Cl)cc1)N1CCC(n2cnc3cc(C(F)(F)F)ccc32)CC1	.	64	/	.	.	.
COc1ccc(Nc2ccc(OC)cc2)cc1	/	.	.	/	/	.
COc1ccc(-c2cn[nH]c2N)c(OC)c1	.	81	.	.	.	.
C[C@H]1CN([C@@H](C)CO)C(=O)c2cccc(NC(=O)C3CCCCC3)c2O[C@@H]1CN(C)CC1CC1	/	.	.	/	/	/
C=CCOc1ccc(/C(O)=C2\C(=O)C(=O)N(CCOC)C2c2cccnc2)cc1 (centres undefined)	.	.	.	.	60.0	.
C[C@H](CO)N1C[C@H](C)[C@H](CN(C)Cc2cccnc2)OCc2ccccc2-c2c(n(C)c3ccccc23)C1=O	/	59[16.7 µM]	.	/	/	/
CCOC(=O)c1c(C)[nH]c(C2=NNC(=NC3CC3)SC2)c1C	.	/	/	.	71	.
CCOc1cc(N2CCOCC2)c(OCC)cc1NC(=O)COC(=O)COc1cc(C)cc(C)c1	.	.	.	.	.	.
CCOc1ccccc1/C=C/c1onc(C)c1S(=O)(=O)N1CCC(C(=O)N2CCCCCC2)CC1	.	.	.	92	.	.
Cc1ccc(-c2ccc3c(c2)O[C@H](CN(C)Cc2ccncc2)[C@@H](C)CN([C@H](C)CO)S3(=O)=O)cc1	/	.	.	/	/	/
CCCOc1ccc(NC(=O)C2CC(=O)N/C(=N/N=C(C)/C=C/c3ccc(N(C)C)cc3)S2)cc1 (centres undefined)	.	/	.	82	.	.
CC[C@@H](CC1CCCCC1)C(=O)N(Cc1ccccc1)c1ccccc1	.	59.9	.	.	.	.
Cc1cc(SCn2nnc3ccccc3c2=O)nc2ccccc12	.	.	/	.	.	.
Cc1ccc(C(=O)Nc2cc(S(=O)(=O)N3CCOCC3)ccc2N2CCCC2)cc1	.	/	.	.	.	45.2
C/C(=N\Nc1cc(Cl)nc(C)n1)c1ccccc1	.	.	.	.	.	.
CCC(=O)N[C@H]1CC[C@@H](CCn2cc(CN(C)C)nn2)O[C@H]1CO	/	.	.	/	/	/
COc1ccc(S(=O)(=O)N2CCC(C)CC2)cc1Br	.	.	.	.	.	.
CN(c1cccc(NC(=O)CN(c2ccc(F)cc2)S(C)(=O)=O)c1)S(C)(=O)=O	.	.	.	.	.	.
